The values below come from publication PMC11168086 (RSC Advances, 2024).

≈ marks a conversion by molar mass, not a printed value.

Data set [1] relates to HeLa (cervical cancers) cells. Briefly: MTT antiproliferative assay, HeLa. The class given is cell-based, human. The following applies: for IC50: Homo sapiens, 72 h. An outline of the steps:
(§1)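 Cells from ECACC were grown in MEM with 10% FBS, non-essential amino acids and penicillin-streptomycin, at 37 °C and 5% CO2. Cells were seeded at 5000 per well, left overnight, then exposed to test compound 72 h. MTT was added for 4 h, and formazan was dissolved in DMSO (60 min, 37 °C) and read at 545 nm. Compounds giving >50% inhibition at 10 μM were rerun over 0.1–30 μM for IC50. Two independent experiments used five wells each, with cisplatin as positive control.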
On the technique in general: Formazan colour is commonly taken as a measure of viable cells.

In data set [2] the test system is MCF7 (breast cancer) cells. Briefly: MTT antiproliferative assay, MCF7. The class given is cell-based, human. The following applies: for IC50: MCF-7, MTT, 72 h; for Lipophilic efficiency (LipE = pIC50 – logP): MCF-7. The gist of the method: as §1
The test system of data set [3] is MDA-MB-231 (breast cancer) cells. In words: MTT antiproliferative assay, MDA-MB-231. The following applies: for IC50: Homo sapiens, MDA-MB-231, 72 h, MDA-MB-231, MTT, 72 h; for Lipophilic efficiency (LipE = pIC50 – logP): MDA-MB-231. In kind it is cell-based, human. An outline of the steps: as §1
In data set [4] the test system is A2780 (ovarian cancer) cells. Briefly: MTT antiproliferative assay, A2780. The class given is cell-based, human. The following applies: for Lipophilic efficiency (LipE = pIC50 – logP): A2780; for IC50: Homo sapiens, A2780, 72 h. An outline of the steps: as §1
Data set [5] can be described thus: Kinetic aqueous solubility. In kind it is physicochemical. To be noted: PBS buffer, pH 7.4, aqueous buffer, kinetic from dmso stock. An outline of the steps: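 10 mM DMSO stocks were diluted into PBS pH 7.4 to a 500 μM target and shaken 2 h at room temperature. Samples were vacuum-filtered, diluted with acetonitrile to prevent precipitation, and scanned by UV-vis over 250–500 nm. Concentration was derived from a 3-point calibration at each compound's λmax.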

The nature of data set [6]: Intestinal-specific PAMPA. The class given is in vitro ADME. The following applies: pH 6.5. The gist of the method:
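Donor solutions at nominal 500 μM came from 10 mM DMSO stocks diluted in phosphate donor buffer, pH 6.5. The acceptor buffer held 5% DMSO. The membrane was phosphatidylcholine plus cholesterol in chloroform/dodecane/hexane (5:25:70 v/v). Plates were incubated 4 h at 37 °C, covered. Acceptor UV-vis absorbance was read over 250–500 nm. Pa was calculated by the Wohnsland–Faller equation from acceptor versus equilibrium absorbance at λmax.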
For orientation: In PAMPA a lipid-coated filter parts donor from acceptor wells.

What is called IC50 is the concentration needed to halve the response being measured. A lower IC50 goes with greater potency in that assay. One may read the kinetic solubility as the concentration staying in solution when a stock, usually in DMSO, is diluted into the medium. The term Papp denotes the rate of passage across a membrane or cell layer, normalised by area and donor concentration. A higher Papp goes with ready permeation. For the molecule `COc1ccc(CNC[C@](O)(COCc2ccc(OC)cc2)[C@@H]2CC[C@@H](C)C[C@H]2OCc2ccc(OC)cc2)cc1` [Compound 52a], the “Lipophilic efficiency (LipE = pIC50 – logP)” value in data set [1] is given as −0.57; in data set [2], −0.43; in data set [3], −0.50; in data set [4], −0.40. In addition, the IC50 in data set [1] worked out at 2000 nM; in data set [2] (Homo sapiens, MCF7, 72 h), 1400 nM; in data set [3], 1700 nM; in data set [4], 1300 nM. The molecule further came in with a solubility (kinetic) at 2 h in data set [5] of 107 ± 2.6 µM (≈ 60.3 µg/mL). In addition, the Papp at 4 h, 500 μM in data set [6] was determined as 23.7 ± 3.8 ×10⁻⁶ cm/s.
For `C[C@@H]1CC[C@@H]([C@](O)(CNCc2ccc(F)cc2)COCc2ccc(F)cc2)[C@H](OCc2ccc(F)cc2)C1` [Compound 45a], the “Lipophilic efficiency (LipE = pIC50 – logP)” value in data set [1] is listed as −1.23; in data set [2], −0.69; in data set [3] it was −1.02; in data set [4], −1.12. Further, the IC50 in data set [1] was 2900 nM; in data set [2] (Homo sapiens, MCF7, 72 h), under 1000 nM; in data set [2] it was 840 nM; in data set [3], 1800 nM; in data set [4], 2300 nM. This molecule also had a kinetic solubility at 2 h in data set [5] of 122 ± 4.5 µM (≈ 64.4 µg/mL). In data set [6], this molecule yielded a Papp at 4 h, 500 μM of 33.3 ± 3 ×10⁻⁶ cm/s.
Consider `C[C@@H]1CC[C@@H]([C@@](C)(O)Cn2cnc3ccccc32)[C@H](OCc2ccccc2)C1` [Compound 15b], for which the entries for the “Lipophilic efficiency (LipE = pIC50 – logP)” value in data set [1] and in data set [2] were 0.06 and −0.10, respectively. Also, the IC50 in data set [1] is 6500 nM; in data set [2] (Homo sapiens, MCF7, 72 h) it was 9400 nM; in data set [3], 27600 nM; in data set [4], 10900 nM. Also, the kinetic solubility at 2 h in data set [5] is 34.6 ± 1.1 µM (≈ 13.1 µg/mL). In data set [6], this molecule gave a Papp at 4 h, 500 μM of 26.3 ± 4.6 ×10⁻⁶ cm/s.
As for `COc1ccc(COC[C@@](O)(CNCc2ccc(F)cc2)[C@@H]2CC[C@@H](C)C[C@H]2OCc2ccc(OC)cc2)cc1` [Compound 51a], the results for the “Lipophilic efficiency (LipE = pIC50 – logP)” value in data set [1], in data set [2] and in data set [4] were −1.08, −0.84 and −0.80, respectively. Moreover, the concentration for half-maximal inhibition (IC50) in data set [1] was determined as 2800 nM; in data set [2] (Homo sapiens, MCF7, 72 h) it was 1600 nM; in data set [3] it was 1900 nM; in data set [4], 1500 nM. The molecule further came in with a kinetic solubility at 2 h in data set [5] of 259 ± 1.3 µM (≈ 143 µg/mL). In data set [6], the apparent permeability coefficient (Papp) at 4 h, 500 μM is 19.7 ± 1.6 ×10⁻⁶ cm/s.
`COc1cccc(CNC[C@@](C)(O)[C@@H]2CC[C@@H](C)C[C@H]2OCc2ccccc2)c1` [Compound 11a]: the “Lipophilic efficiency (LipE = pIC50 – logP)” value in data set [1] is −0.19; in data set [2] it was 0.32. Further, the IC50 in data set [1] is 6300 nM; in data set [2] (Homo sapiens, MCF7, 72 h) it was 2000 nM; in data set [3], 11700 nM; in data set [4], 12500 nM. For the same molecule, in data set [5], the kinetic solubility at 2 h turned out to be 82 ± 2.2 µM (≈ 32.6 µg/mL). The molecule also gave an apparent permeability coefficient (Papp) at 4 h, 500 μM in data set [6] of 1.8 ± 0.5 ×10⁻⁶ cm/s.
With `COc1ccccc1CNC[C@@](C)(O)[C@@H]1CC[C@@H](C)C[C@H]1OCc1ccccc1` [Compound 12a], the “Lipophilic efficiency (LipE = pIC50 – logP)” value in data set [1] is −0.05; in data set [2] it was −0.01; in data set [4], −0.26. For the same molecule, the IC50 in data set [1] is 4600 nM; in data set [2] (Homo sapiens, MCF7, 72 h) it was 4200 nM; in data set [3] it was 12800 nM; in data set [4], 7400 nM. The molecule also yielded a solubility (kinetic) at 2 h in data set [5] of 270 ± 21 µM (≈ 107 µg/mL). Besides, the Papp at 4 h, 500 μM in data set [6] was 49.2 ± 4 ×10⁻⁶ cm/s.
With `COc1ccc(CNC[C@@](C)(O)[C@@H]2CC[C@@H](C)C[C@H]2OCc2ccccc2)cc1` [Compound 10a], the “Lipophilic efficiency (LipE = pIC50 – logP)” value is recorded as −0.03 in data set [1], 0.32 in data set [2], −0.15 in data set [3] and −0.25 in data set [4]. The IC50 is 4300 nM in data set [1]; 1900 nM in data set [2] (Homo sapiens, MCF7, 72 h); 5700 nM in data set [3]; 7300 nM in data set [4]. Besides, the kinetic solubility at 2 h in data set [5] stood at 25.7 ± 1 µM (≈ 10.2 µg/mL). The Papp at 4 h, 500 μM in data set [6] stood at 20.6 ± 1.4 ×10⁻⁶ cm/s.
